Values after ≈ are worked out from the molar mass of the structure shown. Active and inactive are the calls of the source. The calls are words filed in the database; no cut-off is given here.
Assays:
[1] = tested on: Staphylococcus aureus; assay: Antimicrobial activity against methicillin-sensitive Staphylococcus aureus CCARM 0204 incubated for 24 hrs by microtiter broth dilution method; assay type: functional; conditions: CCARM 0204, 24 h
Outline: (§1)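 Two-fold serial dilutions of compound in DMSO were made in Mueller Hinton broth in 96-well microtiter plates, with 0.64% DMSO final. Each well was inoculated with an overnight bacterial culture at 5 × 10⁵ cfu/mL and incubated at 37 °C for 24 h. MIC was the lowest concentration showing no visible growth.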

[2] = tested on: Staphylococcus aureus; assay: Antimicrobial activity against methicillin-sensitive Staphylococcus aureus CCARM 0027 incubated for 24 hrs by microtiter broth dilution method; assay type: functional; conditions: CCARM 0027, 24 h; outline: as §1
[3] = tested on: Staphylococcus aureus; assay: Antimicrobial activity against methicillin-resistant Staphylococcus aureus CCARM 3634 incubated for 24 hrs by microtiter broth dilution method; assay type: functional; conditions: CCARM 3634, 24 h; outline: as §1
[4] = tested on: Staphylococcus aureus; assay: Antimicrobial activity against methicillin-sensitive Staphylococcus aureus CCARM 0205 incubated for 24 hrs by microtiter broth dilution method; assay type: functional; conditions: CCARM 0205, 24 h; outline: as §1
[5] = tested on: Staphylococcus aureus; assay: Antimicrobial activity against methicillin-resistant Staphylococcus aureus CCARM 3089 incubated for 24 hrs by microtiter broth dilution method; assay type: functional; conditions: CCARM 3089, 24 h; outline: as §1
[6] = tested on: Staphylococcus aureus; assay: Antimicrobial activity against methicillin-sensitive Staphylococcus aureus CCARM 3640 incubated for 24 hrs by microtiter broth dilution method; assay type: functional; conditions: CCARM 3640, 24 h; outline: as §1
[7] = tested on: Staphylococcus aureus; assay: Antimicrobial activity against methicillin-resistant Staphylococcus aureus CCARM 3090 incubated for 24 hrs by microtiter broth dilution method; assay type: functional; conditions: CCARM 3090, 24 h; outline: as §1
[8] = tested on: Staphylococcus aureus; assay: Antimicrobial activity against methicillin-resistant Staphylococcus aureus CCARM 3635 incubated for 24 hrs by microtiter broth dilution method; assay type: functional; conditions: CCARM 3635, 24 h; outline: as §1
[9] = tested on: Salmonella typhimurium; assay: Antimicrobial activity against Salmonella typhimurium ATCC 14028 incubated for 24 hrs by microtiter broth dilution method; assay type: functional, organism-based; conditions: Salmonella enterica subsp. enterica serovar Typhimurium
Outline: (§2)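 Two-fold serial dilutions of compounds in DMSO were added to Mueller Hinton broth in 96-well microtiter plates (final 0.64% DMSO). Wells were inoculated with overnight bacterial culture at 5 × 10⁵ cfu/mL and incubated at 37 °C for 24 h. The MIC was the lowest concentration with no visible growth.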

[10] = tested on: Escherichia coli; assay: Antimicrobial activity against Escherichia coli ATCC 11775 incubated for 24 hrs by microtiter broth dilution method; assay type: functional, organism-based; outline: as §2
[11] = tested on: Staphylococcus epidermidis; assay: Antimicrobial activity against Staphylococcus epidermidis ATCC 12228 incubated for 24 hrs by microtiter broth dilution method; assay type: functional; outline: as §2
[12] = tested on: Kocuria rhizophila; assay: Antimicrobial activity against Kocuria rhizophila ATCC 9341 incubated for 24 hrs by microtiter broth dilution method; assay type: functional; outline: as §2
[13] = tested on: Bacillus subtilis; assay: Antimicrobial activity against Bacillus subtilis ATCC 6633 incubated for 24 hrs by microtiter broth dilution method; assay type: functional; outline: as §2
[14] = tested on: Klebsiella pneumoniae; assay: Antimicrobial activity against Klebsiella pneumoniae ATCC 4352 incubated for 24 hrs by microtiter broth dilution method; assay type: functional, organism-based; outline: as §2
[15] = tested on: Staphylococcus aureus; assay: Antimicrobial activity against Staphylococcus aureus ATCC 6538 incubated for 24 hrs by microtiter broth dilution method; assay type: functional; outline: as §2

Molecule	MIC [1]	MIC [2]	MIC [3]	MIC [4]	MIC [5]	MIC [6]	MIC [7]	MIC [8]	MIC [9]	MIC [10]	MIC ([11]; ATCC 12228, 24 h)	MIC ([12]; ATCC 9341, 24 h)	MIC ([13]; ATCC 6633, 24 h)	MIC [14]	MIC ([15]; ATCC 6538, 24 h)	MIC [11]	MIC [12]	MIC [13]	MIC [15]
CC12C[C@@]34C=CC(=O)[C@@](C)(CCC(=O)Nc5c(O)ccc(C(=O)O)c5O)C3[C@H](CC1C4)O2 (stereo partly drawn) [PLATENSIMYCIN]	4 µg/mL (≈ 9.06 µM)	4 µg/mL (≈ 9.06 µM)	8 µg/mL (≈ 18.1 µM)	4 µg/mL (≈ 9.06 µM)	8 µg/mL (≈ 18.1 µM)	8 µg/mL (≈ 18.1 µM)	8 µg/mL (≈ 18.1 µM)	8 µg/mL (≈ 18.1 µM)	–	–	–	–	–	–	–	–	–	–	–
COc1ccc(C=C2OC(=O)C=C2c2cc(Br)c(O)c(Br)c2)cc1 [RUBROLIDE P]	> 32 µg/mL	> 32 µg/mL	> 32 µg/mL	> 32 µg/mL	> 32 µg/mL	> 32 µg/mL	> 32 µg/mL	> 32 µg/mL	inactive	inactive	50 µg/mL (≈ 111 µM)	6.3 µg/mL (≈ 13.9 µM)	50 µg/mL (≈ 111 µM)	inactive	> 50 µg/mL	–	–	–	–
O=C1C=C(c2cc(Br)c(O)c(Br)c2)/C(=C/c2cc(Br)c(O)c(Br)c2)O1 [RUBROLIDE A]	4 µg/mL (≈ 6.71 µM)	4 µg/mL (≈ 6.71 µM)	8 µg/mL (≈ 13.4 µM)	4 µg/mL (≈ 6.71 µM)	8 µg/mL (≈ 13.4 µM)	8 µg/mL (≈ 13.4 µM)	8 µg/mL (≈ 13.4 µM)	8 µg/mL (≈ 13.4 µM)	inactive	inactive	1.6 µg/mL (≈ 2.69 µM)	1.6 µg/mL (≈ 2.69 µM)	1.6 µg/mL (≈ 2.69 µM)	inactive	3.1 µg/mL (≈ 5.2 µM)	–	–	–	–
GENTAMICIN	–	–	–	–	–	–	–	–	–	–	–	–	–	–	–	< 0.02 µg/mL	1.6 µg/mL	0.05 µg/mL	< 0.02 µg/mL
CN[C@H](CC(C)C)C(=O)N[C@H]1C(=O)N[C@@H](CC(N)=O)C(=O)N[C@H]2C(=O)N[C@H]3C(=O)N[C@H](C(=O)N[C@H](C(=O)O)c4cc(O)cc(O)c4-c4cc3ccc4O)[C@H](O)c3ccc(c(Cl)c3)Oc3cc2cc(c3O[C@@H]2O[C@H](CO)[C@@H](O)[C@H](O)[C@H]2O[C@H]2C[C@](C)(N)[C@H](O)[C@H](C)O2)Oc2ccc(cc2Cl)[C@H]1O [VANCOMYCIN]	0.25 µg/mL (≈ 0.173 µM)	–	–	< 0.13 µg/mL	–	0.25 µg/mL (≈ 0.173 µM)	–	–	–	–	–	–	–	–	–	–	–	–	–
COc1ccc(C=C2OC(=O)C=C2c2ccc(O)c(Br)c2)cc1	> 32 µg/mL	> 32 µg/mL	> 32 µg/mL	> 32 µg/mL	> 32 µg/mL	> 32 µg/mL	> 32 µg/mL	> 32 µg/mL	inactive	inactive	25 µg/mL (≈ 67 µM)	3.1 µg/mL (≈ 8.31 µM)	50 µg/mL (≈ 134 µM)	inactive	> 50 µg/mL	–	–	–	–
O=C1O/C(=C\c2cc(Br)c(O)c(Br)c2)C(c2cc(Br)c(O)c(Br)c2)=C1C(=O)c1cc(Br)c(O)c(Br)c1 [CADIOLIDE B]	1 µg/mL (≈ 1.14 µM)	2 µg/mL (≈ 2.29 µM)	1 µg/mL (≈ 1.14 µM)	2 µg/mL (≈ 2.29 µM)	1 µg/mL (≈ 1.14 µM)	1 µg/mL (≈ 1.14 µM)	1 µg/mL (≈ 1.14 µM)	0.5 µg/mL (≈ 0.572 µM)	inactive	inactive	3.1 µg/mL (≈ 3.55 µM)	3.1 µg/mL (≈ 3.55 µM)	3.1 µg/mL (≈ 3.55 µM)	inactive	3.1 µg/mL (≈ 3.55 µM)	–	–	–	–
O=C1O/C(=C\c2cc(Br)c(O)c(Br)c2)C(c2ccc(O)c(Br)c2)=C1C(=O)c1cc(Br)c(O)c(Br)c1 [CADIOLIDE E]	2 µg/mL (≈ 2.52 µM)	2 µg/mL (≈ 2.52 µM)	2 µg/mL (≈ 2.52 µM)	4 µg/mL (≈ 5.03 µM)	1 µg/mL (≈ 1.26 µM)	0.25 µg/mL (≈ 0.315 µM)	1 µg/mL (≈ 1.26 µM)	0.5 µg/mL (≈ 0.629 µM)	inactive	inactive	6.3 µg/mL (≈ 7.93 µM)	0.2 µg/mL (≈ 0.252 µM)	3.1 µg/mL (≈ 3.9 µM)	inactive	3.1 µg/mL (≈ 3.9 µM)	–	–	–	–
O=C1O/C(=C\c2ccc(O)c(Br)c2)C(c2cc(Br)c(O)c(Br)c2)=C1C(=O)c1cc(Br)c(O)c(Br)c1 [CADIOLIDE D]	0.5 µg/mL (≈ 0.629 µM)	0.5 µg/mL (≈ 0.629 µM)	1 µg/mL (≈ 1.26 µM)	0.25 µg/mL (≈ 0.315 µM)	0.5 µg/mL (≈ 0.629 µM)	0.25 µg/mL (≈ 0.315 µM)	0.25 µg/mL (≈ 0.315 µM)	0.25 µg/mL (≈ 0.315 µM)	inactive	inactive	0.8 µg/mL (≈ 1.01 µM)	1.6 µg/mL (≈ 2.01 µM)	6.3 µg/mL (≈ 7.93 µM)	inactive	6.3 µg/mL (≈ 7.93 µM)	–	–	–	–
O=C1C=C(c2ccc(O)c(Br)c2)/C(=C/c2cc(Br)c(O)c(Br)c2)O1 [RUBROLIDE J]	2 µg/mL (≈ 3.87 µM)	2 µg/mL (≈ 3.87 µM)	2 µg/mL (≈ 3.87 µM)	1 µg/mL (≈ 1.93 µM)	4 µg/mL (≈ 7.74 µM)	2 µg/mL (≈ 3.87 µM)	2 µg/mL (≈ 3.87 µM)	2 µg/mL (≈ 3.87 µM)	inactive	inactive	0.8 µg/mL (≈ 1.55 µM)	6.3 µg/mL (≈ 12.2 µM)	1.6 µg/mL (≈ 3.09 µM)	inactive	3.1 µg/mL (≈ 6 µM)	–	–	–	–
O=C1O/C(=C\c2ccc(O)c(Br)c2)C(c2ccc(O)c(Br)c2)=C1C(=O)c1cc(Br)c(O)c(Br)c1 [CADIOLIDE C]	0.25 µg/mL (≈ 0.349 µM)	0.5 µg/mL (≈ 0.698 µM)	0.5 µg/mL (≈ 0.698 µM)	0.25 µg/mL (≈ 0.349 µM)	0.5 µg/mL (≈ 0.698 µM)	< 0.13 µg/mL	0.25 µg/mL (≈ 0.349 µM)	< 0.13 µg/mL	inactive	inactive	0.4 µg/mL (≈ 0.559 µM)	0.2 µg/mL (≈ 0.279 µM)	3.1 µg/mL (≈ 4.33 µM)	inactive	0.4 µg/mL (≈ 0.559 µM)	–	–	–	–
CCCCCCCCCC(=O)N[C@@H](Cc1c[nH]c2ccccc12)C(=O)N[C@H](CC(N)=O)C(=O)N[C@@H](CC(=O)O)C(=O)N[C@@H]1C(=O)NCC(=O)N[C@@H](CCCN)C(=O)N[C@@H](CC(=O)O)C(=O)N[C@H](C)C(=O)N[C@@H](CC(=O)O)C(=O)NCC(=O)N[C@H](CO)C(=O)N[C@@H]([C@H](C)CC(=O)O)C(=O)N[C@@H](CC(=O)c2ccccc2N)C(=O)O[C@@H]1C	4 µg/mL (≈ 2.47 µM)	16 µg/mL (≈ 9.87 µM)	> 32 µg/mL	2 µg/mL (≈ 1.23 µM)	> 32 µg/mL	16 µg/mL (≈ 9.87 µM)	> 32 µg/mL	> 32 µg/mL	–	–	–	–	–	–	–	–	–	–	–
